# Biological target: T1, Sterol O-acyltransferase 1 (Rattus norvegicus) (UniProt O70536)
# T1 sequence (whole entry): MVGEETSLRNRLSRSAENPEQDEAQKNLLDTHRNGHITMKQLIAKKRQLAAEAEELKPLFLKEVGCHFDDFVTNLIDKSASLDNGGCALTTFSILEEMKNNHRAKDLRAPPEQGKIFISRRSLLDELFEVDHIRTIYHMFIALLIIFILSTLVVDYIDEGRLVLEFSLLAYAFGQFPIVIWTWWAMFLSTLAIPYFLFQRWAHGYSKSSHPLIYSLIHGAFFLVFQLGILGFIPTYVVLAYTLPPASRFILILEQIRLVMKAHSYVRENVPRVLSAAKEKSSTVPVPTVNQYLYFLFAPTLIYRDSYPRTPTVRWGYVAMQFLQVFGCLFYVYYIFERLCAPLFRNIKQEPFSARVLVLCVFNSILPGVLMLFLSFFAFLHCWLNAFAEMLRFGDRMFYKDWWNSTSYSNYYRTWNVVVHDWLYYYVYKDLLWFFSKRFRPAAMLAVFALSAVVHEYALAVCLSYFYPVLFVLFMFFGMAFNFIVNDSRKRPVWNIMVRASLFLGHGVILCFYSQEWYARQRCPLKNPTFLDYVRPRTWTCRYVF
# Assay: In vitro percentage inhibition against acyl coenzyme A:cholesterol acyltransferase derived from rat adrenals
# Parameters: concentration or dose not given beside the values
# Conditions: concentration not given here
# Method in brief: (§1)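 Rat adrenal 1000g supernatant (microsomal ACAT) in 0.2 M KH2PO4 pH 7.4 with BSA; test compound at final 5.2 µg/mL, preincubated 37 °C 10 min; [14C]oleoyl-CoA (0.4 µCi) added, 37 °C 30 min. Cholesteryl ester separated by TLC, scintillation counted; mean percent inhibition against compound-free control.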
row,inhibition [%],Structure (SMILES)
1,68,O=C(Nc1ccc(Cl)cc1)N(Cc1ccccc1)c1ccccc1
2,62,CCCCN(CCCC)C(=O)Nc1ccccc1C
3,56,CCCCN(CCCC)C(=O)Nc1ccc(F)cc1
4,86,CCCCN(Cc1ccccc1)C(=O)Nc1cc(Cl)ccc1O
5,-7,Cc1ccc(NC(=O)N(C)C)c(C)c1
6,82,O=C(Nc1ccc(Br)cc1Br)N(Cc1ccccc1)c1ccccc1
7,79,CCCCN(Cc1ccccc1)C(=O)Nc1ccccc1C
8,93,CCCCN(Cc1ccccc1)C(=O)Nc1cc(C)ccc1C
9,87,Cc1ccc(NC(=O)N(Cc2ccccc2)Cc2ccccc2)cc1
10,86,CCCCN(Cc1ccccc1)C(=O)Nc1cccc(C(F)(F)F)c1
11,64,CCCCN(C)C(=O)Nc1ccc(Cl)c(Cl)c1
12,81,CCCCN(Cc1ccccc1)C(=O)Nc1cc(Cl)ccc1OC
13,90,Cc1ccc(NC(=O)N(C2CCCC2)C2CCCC2)c(C)c1
14,43,C=CCN(CC=C)C(=O)Nc1ccc(C)cc1C
15,-1,Cc1ccc(NC(=O)N(C(C)C)C(C)C)c(C)c1
16,86,CCCCN(Cc1ccccc1)C(=O)Nc1cccc(C)c1C
17,8,CCCN(CCC)C(=O)Nc1ccc(C)cc1C
18,51,CCCCN(CCCC)C(=O)Nc1ccccc1Br
19,88,CCCCN(CCCC)C(=O)Nc1ccc(Cl)cc1C
20,96,CCCCN(Cc1ccccc1)C(=O)Nc1ccc(Cl)c(Cl)c1
21,94,O=C(Nc1ccccc1Br)N(Cc1ccccc1)Cc1ccccc1
22,80,CCCCN(CCCC)C(=O)Nc1ccc(C)cc1
23,88,O=C(Nc1ccccc1Cl)N(Cc1ccccc1)Cc1ccccc1
24,74,CCCCN(Cc1ccccc1)C(=O)Nc1cc(OC)c(OC)c(OC)c1

row,inhibition [%],Structure (SMILES)
1,85,O=C(Nc1ccc(I)cc1)N(Cc1ccccc1)Cc1ccccc1
2,85,CCCCN(Cc1ccccc1)C(=O)Nc1cccc(Cl)c1OC
3,90,CCCCOc1ccc(NC(=O)N(Cc2ccccc2)Cc2ccccc2)cc1
4,85,CCCCN(CCCC)C(=O)Nc1cccc(SC)c1
5,18,CCN(CC)C(=O)Nc1ccc(C)cc1C
6,85,CCCCN(CCCC)C(=O)Nc1c(C)cccc1C
7,76,CCCCN(CCCC)C(=O)Nc1ccc(C(C)C)cc1
8,88,COc1ccc(OC)c(NC(=O)N(Cc2ccccc2)Cc2ccccc2)c1
9,77,Cc1ccccc1NC(=O)N(Cc1ccccc1)Cc1ccccc1
10,80,O=C(Nc1ccc(Br)cc1)N(Cc1ccccc1)Cc1ccccc1
11,92,CCCCN(Cc1ccccc1)C(=O)Nc1cccc(C)c1
12,87,COc1cccc(NC(=O)N(Cc2ccccc2)Cc2ccccc2)c1
13,81,CC(=O)c1cccc(NC(=O)N(Cc2ccccc2)Cc2ccccc2)c1
14,75,CCCCN(CCCC)C(=O)Nc1cc(Cl)ccc1C
15,87,CCCCN(Cc1ccccc1)C(=O)Nc1ccc(C)c(C)c1
16,89,Cc1cccc(NC(=O)N(Cc2ccccc2)Cc2ccccc2)c1
17,74,CCCCN(CCCC)C(=O)Nc1c(C)cc(C)cc1C
18,81,O=C(Nc1cccc([N+](=O)[O-])c1)N(Cc1ccccc1)Cc1ccccc1
19,88,CCCCN(CCCC)C(=O)Nc1cccc(C)c1C
20,72,COc1ccc(NC(=O)N(Cc2ccccc2)Cc2ccccc2)cc1
21,89,CCCCN(Cc1ccccc1)C(=O)Nc1cccc(Cl)c1
22,14,O=C(O)c1ccc(NC(=O)N(Cc2ccccc2)Cc2ccccc2)cc1
23,80,Cc1ccc(NC(=O)N(CC(C)C)CC(C)C)c(C)c1
24,78,O=C(Nc1ccc(Cl)cc1)N(Cc1ccccc1)Cc1ccccc1

# Biological target: T1, Sterol O-acyltransferase 1 (Rattus norvegicus)
# Assay: Liver hypolipidemic activity in rats
# Type: functional
# Conditions: not given
# Method in brief: (§2)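 Male CD-1 Sprague-Dawley rats, 140–150 g, fed 1% cholesterol/0.5% cholic acid diet with compound admixed at 0.01% (about 10 mg/kg/day) for 7 days. Serum and liver cholesterol measured by Technicon autoanalyzer methods; expressed as percent of control.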
row,LS [%],Structure (SMILES)
1,102,O=C(Nc1ccc(Cl)cc1)N(Cc1ccccc1)c1ccccc1
2,111,CCCCN(CCCC)C(=O)Nc1ccccc1C
3,137,CCCCN(Cc1ccccc1)C(=O)Nc1ccccc1C
4,104,CCCCN(Cc1ccccc1)C(=O)Nc1cccc(C(F)(F)F)c1
5,113,Cc1ccc(NC(=O)N(C2CCCC2)C2CCCC2)c(C)c1
6,88,CCCCN(Cc1ccccc1)C(=O)Nc1ccc(C(=O)O)cc1C

# Biological target: T1, Sterol O-acyltransferase 1 (Rattus norvegicus)
# Assay: In vitro percentage inhibition against Acyl coenzyme A:cholesterol acyltransferase derived from rat adrenals
# Parameters: concentration or dose not given beside the values
# Conditions: concentration not given here
# Method in brief: as §1
row,inhibition [%],Structure (SMILES)
1,9,CCN(C(=O)Nc1ccccc1C)c1ccccc1
2,80,O=C(Nc1cccc(Cl)c1Cl)N(Cc1ccccc1)Cc1ccccc1
3,67,CSc1ccc(NC(=O)N(Cc2ccccc2)Cc2ccccc2)cc1
4,89,O=C(Nc1c(Cl)cccc1Cl)N(Cc1ccccc1)Cc1ccccc1
5,86,CCCCC(CC)CN(CC(CC)CCCC)C(=O)Nc1ccc(C)cc1C (configuration not stated)
6,40,CCCCN(CCCCC1CCCCC1)C(=O)Nc1ccc(C)cc1C
7,92,O=C(Nc1ccc(Cl)c(C(F)(F)F)c1)N(Cc1ccccc1)Cc1ccccc1
8,85,CCCCN(CCCC)C(=O)Nc1cccc(Cl)c1Cl
9,91,COc1ccccc1NC(=O)N(Cc1ccccc1)Cc1ccccc1
10,83,O=C(Nc1ccc(Cl)cc1Cl)N(Cc1ccccc1)Cc1ccccc1
11,61,CCCCN(Cc1ccccc1)C(=O)Nc1cc(Cl)c(N)c(Cl)c1
12,78,CCC(C)N(C(=O)Nc1ccc(C)cc1C)C(C)CC (configuration not stated)
13,42,CCCCCCCC/C=C/CCCCCCCCN(Cc1ccc(CCCC)cc1)C(=O)Nc1ccc(C)cc1C (stereo in doubt; 160)
14,55,CCCCN(CCCC)C(=O)Nc1ccc(C(C)=O)cc1
15,74,CCc1cccc(C)c1NC(=O)N(Cc1ccccc1)Cc1ccccc1
16,72,CCc1cccc(CC)c1NC(=O)N(Cc1ccccc1)Cc1ccccc1
17,87,CCCCN(CCCC)C(=O)Nc1ccc([N+](=O)[O-])cc1Cl
18,49,CCCCCCCCCCCN(CCCCCCCCCCC)C(=O)Nc1ccc(C)cc1C
19,37,CCCCN(Cc1ccccc1)C(=O)Nc1ccccc1[N+](=O)[O-]

row,inhibition [%],Structure (SMILES)
1,48,CN(C(=O)Nc1cc(Cl)ccc1Cl)c1ccccc1
2,56,CCCCN(CCC12CC3CC(CC(C3)C1)C2)C(=O)Nc1ccc(C)cc1C
3,74,CCCCN(CC(c1ccccc1)C1CCCCC1)C(=O)Nc1ccc(C)cc1C (configuration not stated)
4,75,CCCCN(CCCC)C(=O)Nc1ccc([N+](=O)[O-])cc1
5,89,Cc1ccc(C)c(NC(=O)N(Cc2ccccc2)Cc2ccccc2)c1
6,86,CCCCN(CCCC)C(=O)Nc1cccc(Br)c1
7,82,O=C(Nc1cc(Cl)ccc1Cl)N(Cc1ccccc1)Cc1ccccc1
8,33,Cc1ccc(Cl)cc1NC(=O)NCc1ccccc1
9,84,Cc1cccc(Cl)c1NC(=O)N(Cc1ccccc1)Cc1ccccc1
10,95,O=C(Nc1ccc(Cl)c(Cl)c1)N(Cc1ccccc1)Cc1ccccc1
11,97,CCCCN(CC(C)(c1ccccc1)c1ccccc1)C(=O)Nc1ccc(C)cc1C
12,83,CCCCN(CCCC)C(=O)Nc1ccc(I)cc1
13,90,CCCCCCCCCN(CCCCCCCCC)C(=O)Nc1ccc(C)cc1C
14,49,CCCCN(CCCC)C(=O)Nc1ccc(C)c(C)c1
15,72,O=C(Nc1cc(F)ccc1F)N(Cc1ccccc1)Cc1ccccc1
16,53,CCCCN(CCC(c1ccccc1)c1ccccc1)C(=O)Nc1ccc(C)cc1C
17,56,Cc1cccc(C)c1NC(=O)N(Cc1ccccc1)Cc1ccccc1
18,35,Cc1ccc(NC(=O)NCc2ccccc2)c(C)c1

# Biological target: T1, Sterol O-acyltransferase 1 (Rattus norvegicus)
# Assay: Serum hypolipidemic activity in rats
# Type: functional
# Conditions: not given
# Method in brief: as §2
row,SS [%],Structure (SMILES)
1,67,O=C(Nc1ccc(Cl)cc1)N(Cc1ccccc1)c1ccccc1
2,81,CCCCN(CCCC)C(=O)Nc1ccccc1C
3,109,CCCCN(Cc1ccccc1)C(=O)Nc1ccccc1C
4,84,CCCCN(Cc1ccccc1)C(=O)Nc1cccc(C(F)(F)F)c1
5,98,Cc1ccc(NC(=O)N(C2CCCC2)C2CCCC2)c(C)c1
6,76,CCCCN(Cc1ccccc1)C(=O)Nc1ccc(C(=O)O)cc1C
